Source: ChEMBL document CHEMBL5131562, “1,3-Dioxane-Linked Novel Bacterial Topoisomerase Inhibitors: Expanding Structural Diversity and the Antibacterial Spectrum” (ACS Med Chem Lett, 2022)
In brackets after ≈: the same amount, converted by molar mass.

What was measured:
[1] = molecular target: Voltage-gated inwardly rectifying potassium channel KCNH2 (Homo sapiens, UniProt Q12809); experiment: Inhibition of hERG cardiac ion channel; format: toxicity
Procedure, shortened: (§1)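 hERG channel inhibition was run by a contract lab. […] Determinations were made in duplicate or triplicate (n = 2 or 3).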

[2] = tested on: Staphylococcus aureus; experiment: Antibacterial activity against cystic fibrosis isolate Staphylococcus aureus by CLSI method; format: functional
[3] = tested on: Staphylococcus aureus; experiment: Antibacterial activity against Staphylococcus aureus ATCC 29213 by CLSI method; format: functional
[4] = tested on: Staphylococcus aureus; experiment: Antibacterial activity against methicillin-resistant Staphylococcus aureus USA300 by CLSI method; format: functional
[5] = tested on: Staphylococcus aureus; experiment: Antibacterial activity against Staphylococcus aureus 3527 by CLSI method; format: functional
[6] = tested on: Staphylococcus aureus; experiment: Antibacterial activity against Staphylococcus aureus harbouring GyrA D83N mutant by CLSI method; format: functional
[7] = molecular target: DNA gyrase (Staphylococcus aureus, UniProt P0A0K8+P20831); experiment: Inhibition of Staphylococcus aureus DNA gyrase supercoiling activity incubated for 25 min by ethidium bromide/bromophenol blue staining based agarose gel electrophoresis analysis; format: protein-complex assay
[8] = molecular target: Topoisomerase IV (Staphylococcus aureus, UniProt P0C1S7+P0C1U9); experiment: Inhibition of Staphylococcus aureus DNA topoisomerase 4 decatenation activity using kDNA as substrate incubated for 10 to 20 min by ethidium bromide/bromophenol blue staining based agarose gel electrophoresis analysis; format: protein-complex assay
[9] = tested on: Staphylococcus aureus; experiment: Selectivity ratio of IC50 for inhibition of Staphylococcus aureus DNA topoisomerase 4 decatenation activity to IC50 for inhibition of Staphylococcus aureus DNA gyrase supercoiling activity
[10] = tested on: Neisseria gonorrhoeae; experiment: Antimicrobial activity against Neisseria gonorrhoeae G strain harbouring type 2 topoisomerase GyrA S91F and ParE G410V mutant incubated for 20 to 24 hrs by CLSI protocol based broth microdilution method; format: functional; details: time 20-24 hrs
[11] = tested on: Neisseria gonorrhoeae; experiment: Antimicrobial activity against wild type Neisseria gonorrhoeae ATCC 49226 incubated for 20 to 24 hrs by CLSI protocol based broth microdilution method; format: functional; details: time 20-24 hrs
[12] = tested on: Neisseria gonorrhoeae; experiment: Antimicrobial activity against wild type Neisseria gonorrhoeae F strain incubated for 20 to 24 hrs by CLSI protocol based broth microdilution method; format: functional; details: time 20-24 hrs
[13] = tested on: Neisseria gonorrhoeae; experiment: Antimicrobial activity against Neisseria gonorrhoeae K strain harbouring type 2 topoisomerase GyrA S91F, D95N and ParC S87R, S88P mutant incubated for 20 to 24 hrs by CLSI protocol based broth microdilution method; format: functional; details: time 20-24 hrs
[14] = tested on: Neisseria gonorrhoeae; experiment: Antimicrobial activity against wild type Neisseria gonorrhoeae O strain incubated for 20 to 24 hrs by CLSI protocol based broth microdilution method; format: functional; details: time 20-24 hrs
[15] = tested on: Neisseria gonorrhoeae; experiment: Antimicrobial activity against wild type Neisseria gonorrhoeae P strain incubated for 20 to 24 hrs by CLSI protocol based broth microdilution method; format: functional; details: time 20-24 hrs
[16] = tested on: Neisseria gonorrhoeae; experiment: Antimicrobial activity against wild type Neisseria gonorrhoeae V strain harbouring type 2 topoisomerase GyrA S91F, D95G and ParC S87R mutant incubated for 20 to 24 hrs by CLSI protocol based broth microdilution method; format: functional; details: time 20-24 hrs
[17] = tested on: Neisseria gonorrhoeae; experiment: Antimicrobial activity against wild type Neisseria gonorrhoeae Y strain harbouring type 2 topoisomerase GyrA S91F, D95G and ParC S87R mutant incubated for 20 to 24 hrs by CLSI protocol based broth microdilution method; format: functional; details: time 20-24 hrs
[18] = tested on: Neisseria gonorrhoeae; experiment: Antimicrobial activity against wild type Neisseria gonorrhoeae ATCC 49226 incubated for 20 hrs by agar dilution method; format: functional
[19] = tested on: Neisseria gonorrhoeae; experiment: Antimicrobial activity against Neisseria gonorrhoeae G strain harbouring type 2 topoisomerase GyrA S91F and ParE G410V mutant incubated for 20 hrs by agar dilution method; format: functional
[20] = tested on: Neisseria gonorrhoeae; experiment: Antimicrobial activity against Neisseria gonorrhoeae M strain harbouring type 2 topoisomerase GyrA S91F,D95G mutant incubated for 20 hrs by agar dilution method; format: functional
[21] = tested on: Neisseria gonorrhoeae; experiment: Antimicrobial activity against Neisseria gonorrhoeae L strain harbouring type 2 topoisomerase GyrA S91F,D95N and ParC D86N,S88P mutant incubated for 20 hrs by agar dilution method; format: functional
[22] = Metabolic stability in mouse liver microsomes assessed as half life; format: ADME, Microsome
[23] = Cytotoxicity activity against human K562 cells assessed as inhibition of cellular growth; format: toxicity, cell-based
Procedure, shortened: (§2)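 Human K562 leukemia cells were tested alongside K/VP.5, an etoposide-resistant clonal subline derived from them that has reduced levels of human topoisomerase IIα. Cell growth inhibition was expressed as an IC50.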

[24] = Cytotoxicity activity against human K/VP.5 cells assessed as inhibition of cellular growth; format: toxicity, cell-based; procedure, shortened: as §2
[25] = Inhibition of Neisseria gonorrhoeae DNA gyrase supercoiling activity incubated for 25 min by ethidium bromide/bromophenol blue staining based agarose gel electrophoresis analysis
Procedure, shortened: (§3)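 The N. gonorrhoeae enzymes were assayed separately: supercoiling by DNA gyrase, and decatenation of kDNA by topoisomerase IV. Concentration–response data were collected over at least three independent experiments and summarized with standard deviation, and IC50 values were derived.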

[26] = Inhibition of Neisseria gonorrhoeae DNA topoisomerase 4 decatenation activity using kDNA as substrate incubated for 10 to 20 min by ethidium bromide/bromophenol blue staining based agarose gel electrophoresis analysis; procedure, shortened: as §3
[27] = molecular target: hERG (KCNH2) (Homo sapiens, UniProt Q12809); experiment: Inhibition of hERG cardiac ion channel at 200 uM relative to control; format: toxicity; procedure, shortened: as §1

SMILES	IC50 [1]	MIC [2]	MIC [3]	MIC [4]	MIC [5]	MIC [6]	IC50 [7]	IC50 [8]	Ratio IC50 [9]	MIC [10]	MIC [11]	MIC [12]	MIC [13]	MIC [14]	MIC [15]	MIC [16]	MIC [17]	half-life [22]	IC50 [23]	IC50 [24]	further results
COc1ccc2ncc(F)c(C[C@H](O)[C@H]3OC[C@H](NC(=O)c4ccc5c(n4)NC(=O)CS5)CO3)c2n1	> 100 µM	≤ 0.06 µg/mL	0.06 µg/mL (≈ 0.116 µM)	≤ 0.06 µg/mL	≤ 0.06 µg/mL	0.25 µg/mL (≈ 0.485 µM)	0.15 µM	0.42 µM	2.8	0.12 µg/mL (≈ 0.233 µM)	≤ 0.015 µg/mL	≤ 0.015 µg/mL	≤ 0.015 µg/mL	≤ 0.015 µg/mL	≤ 0.015 µg/mL	≤ 0.015 µg/mL	≤ 0.015 µg/mL	5.42 min	7.5 µM	> 100 µM	MIC [18]: 0.12 µg/mL (≈ 0.233 µM); MIC [19]: 0.25 µg/mL (≈ 0.485 µM); MIC [20]: 0.12 µg/mL (≈ 0.233 µM); MIC [21]: 0.5 µg/mL (≈ 0.97 µM); IC50 [25]: 0.64 µM; IC50 [26]: 27 µM
COc1ccc2ncc(F)c(C[C@H](O)[C@H]3OC[C@H](NCc4cc5c(nn4)OCCS5)CO3)c2n1										32 µg/mL (≈ 65.4 µM)	8 µg/mL (≈ 16.3 µM)	1 µg/mL (≈ 2.04 µM)	16 µg/mL (≈ 32.7 µM)	16 µg/mL (≈ 32.7 µM)	16 µg/mL (≈ 32.7 µM)	≤ 0.03 µg/mL	0.5 µg/mL (≈ 1.02 µM)				IC50 [25]: 33 µM; IC50 [26]: 83 µM
COc1ccc2ncc(F)c(C[C@H](O)[C@H]3OC[C@H](NCc4ccc5c(n4)NC(=O)CS5)CO3)c2n1										≤ 0.03 µg/mL	≤ 0.03 µg/mL	≤ 0.03 µg/mL	≤ 0.03 µg/mL	≤ 0.03 µg/mL	≤ 0.03 µg/mL	≤ 0.03 µg/mL	≤ 0.03 µg/mL				MIC [18]: 0.25 µg/mL (≈ 0.498 µM); MIC [19]: 1 µg/mL (≈ 1.99 µM); MIC [20]: 0.5 µg/mL (≈ 0.997 µM); MIC [21]: 1 µg/mL (≈ 1.99 µM); IC50 [25]: 0.39 µM; IC50 [26]: 3.6 µM
O=c1ccc2ccc(F)c3c2n1CC3C[C@H]1OC[C@H](NCc2cc3c(nn2)OCCO3)CO1 (some centres undefined)	> 200 µM	1 µg/mL (≈ 2.2 µM)	2 µg/mL (≈ 4.4 µM)	4 µg/mL (≈ 8.8 µM)	4 µg/mL (≈ 8.8 µM)	> 8 µg/mL	3.5 µM	9.7 µM	2.8	> 32 µg/mL	32 µg/mL (≈ 70.4 µM)	16 µg/mL (≈ 35.2 µM)	> 32 µg/mL	32 µg/mL (≈ 70.4 µM)	32 µg/mL (≈ 70.4 µM)	32 µg/mL (≈ 70.4 µM)	32 µg/mL (≈ 70.4 µM)	102 min	156 µM	171 µM	inhibition at 200 µM [27]: 21%
O=c1ccc2ccc(F)c3c2n1CC3C[C@H]1OC[C@H](NCc2cc3c(cn2)OCCC3)CO1 (some centres undefined)	53 µM	≤ 0.25 µg/mL	≤ 0.25 µg/mL	0.5 µg/mL (≈ 1.11 µM)	0.5 µg/mL (≈ 1.11 µM)	2 µg/mL (≈ 4.43 µM)	0.58 µM	2.9 µM	5	2 µg/mL (≈ 4.43 µM)	0.25 µg/mL (≈ 0.554 µM)	≤ 0.03 µg/mL	0.5 µg/mL (≈ 1.11 µM)	0.5 µg/mL (≈ 1.11 µM)	1 µg/mL (≈ 2.21 µM)	≤ 0.03 µg/mL	≤ 0.03 µg/mL	3.64 min	109 µM	85 µM	
O=C1COc2ccc(CN[C@H]3CO[C@H](CC4Cn5c(=O)ccc6ccc(F)c4c65)OC3)nc2N1 (some centres undefined)	30 µM	0.5 µg/mL (≈ 1.07 µM)	0.5 µg/mL (≈ 1.07 µM)	0.25 µg/mL (≈ 0.536 µM)	0.25 µg/mL (≈ 0.536 µM)	4 µg/mL (≈ 8.58 µM)	1.6 µM	1.3 µM	0.81	0.25 µg/mL (≈ 0.536 µM)	0.12 µg/mL (≈ 0.257 µM)	0.06 µg/mL (≈ 0.129 µM)	0.12 µg/mL (≈ 0.257 µM)	0.25 µg/mL (≈ 0.536 µM)	0.25 µg/mL (≈ 0.536 µM)	≤ 0.03 µg/mL	0.12 µg/mL (≈ 0.257 µM)	18.4 min	101 µM	127 µM	
O=c1ccc2ncc(F)c3c2n1CC3C[C@H]1OC[C@H](NCc2cc3c(nn2)OCCS3)CO1 (some centres undefined)	> 200 µM	2 µg/mL (≈ 4.24 µM)	2 µg/mL (≈ 4.24 µM)	4 µg/mL (≈ 8.48 µM)	4 µg/mL (≈ 8.48 µM)	> 8 µg/mL	1.8 µM	10 µM	5.6	> 32 µg/mL	32 µg/mL (≈ 67.9 µM)	8 µg/mL (≈ 17 µM)	32 µg/mL (≈ 67.9 µM)	32 µg/mL (≈ 67.9 µM)	32 µg/mL (≈ 67.9 µM)	4 µg/mL (≈ 8.48 µM)	8 µg/mL (≈ 17 µM)	113 min	98 µM	197 µM	inhibition at 200 µM [27]: 23%
O=C(O)c1cn(C2CC2)c2cc(N3CCNCC3)c(F)cc2c1=O [CIPROFLOXACIN]																					MIC [20]: 2 µg/mL (≈ 6.04 µM); MIC [21]: > 8 µg/mL
COc1ccc2ncc(F)c(C[C@H](O)[C@H]3OC[C@H](NC(=O)c4ccc5c(n4)NC(=O)CO5)CO3)c2n1	> 100 µM	≤ 0.06 µg/mL	0.125 µg/mL (≈ 0.25 µM)	≤ 0.06 µg/mL	≤ 0.06 µg/mL	1 µg/mL (≈ 2 µM)	0.19 µM	1.1 µM	5.8	0.25 µg/mL (≈ 0.501 µM)	≤ 0.015 µg/mL	≤ 0.015 µg/mL	0.12 µg/mL (≈ 0.24 µM)	0.06 µg/mL (≈ 0.12 µM)	≤ 0.015 µg/mL	≤ 0.015 µg/mL	≤ 0.015 µg/mL	5.56 min	0.49 µM	3.1 µM	
